Results of several laboratories.
Protocols differ between the studies behind these lines.
Target: MAP/microtubule affinity-regulating kinase 4 (MARK4, Homo sapiens, UniProt Q96L34)
Sequence (Q96L34 1-752, as in one of the studies): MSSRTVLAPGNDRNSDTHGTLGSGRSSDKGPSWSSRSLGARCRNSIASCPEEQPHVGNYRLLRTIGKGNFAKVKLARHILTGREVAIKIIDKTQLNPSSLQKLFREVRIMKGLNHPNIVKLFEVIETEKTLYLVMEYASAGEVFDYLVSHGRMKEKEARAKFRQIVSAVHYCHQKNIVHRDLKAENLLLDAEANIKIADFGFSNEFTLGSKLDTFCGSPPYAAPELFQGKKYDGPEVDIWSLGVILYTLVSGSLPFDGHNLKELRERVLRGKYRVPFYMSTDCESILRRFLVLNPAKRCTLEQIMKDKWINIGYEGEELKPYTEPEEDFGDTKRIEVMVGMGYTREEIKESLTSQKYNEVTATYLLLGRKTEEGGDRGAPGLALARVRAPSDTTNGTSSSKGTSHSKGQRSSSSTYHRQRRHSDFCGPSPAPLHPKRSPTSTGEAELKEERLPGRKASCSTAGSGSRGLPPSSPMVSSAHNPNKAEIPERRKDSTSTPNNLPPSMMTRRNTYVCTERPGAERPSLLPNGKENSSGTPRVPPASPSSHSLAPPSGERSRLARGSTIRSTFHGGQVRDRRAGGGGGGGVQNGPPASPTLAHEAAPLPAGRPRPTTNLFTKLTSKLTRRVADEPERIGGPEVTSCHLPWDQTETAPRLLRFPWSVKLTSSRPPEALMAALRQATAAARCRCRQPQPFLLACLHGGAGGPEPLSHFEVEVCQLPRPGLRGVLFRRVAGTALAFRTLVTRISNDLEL

N[C@@H]1CCN(c2nccc(-c3cnn4ncccc34)n2)C1  remaining binding (binding; 1 µM): 100%
CS(=O)(=O)NCC[C@H](NC(=O)c1cncc2c1cnn2-c1ccc(F)cc1)c1ccnc(S(C)(=O)=O)c1  remaining binding (cell-free assay, competition with immobilised ligand; 1 µM): 78%
O=C(NCCCNc1ccnc(Nc2cccc(NC(=O)N3CCCC3)c2)n1)C1CCC1  remaining activity (enzyme activity, inhibitor, radiometric; 1 µM): 85%
O=C(Nc1cnn(-c2csc(C(=O)NC3COC3)c2)c1)Nc1ccccc1Cl  remaining activity (enzyme activity, inhibitor; 5 µM): 108%
O=C(N[C@H]1CCCCC/C=C\C2C[C@@]2(C(=O)O)NC(=O)[C@@H]2C[C@@H](Oc3ccncc3)CN2C1=O)OC1CCCC1 (stereo partly shown)  remaining binding (binding, competition with immobilised ligand; 1 µM): 100%
Cc1nn(CC(F)(F)F)cc1Nc1ncc(C2CC2)c(NCc2ccc(S(N)(=O)=O)cc2)n1  remaining activity (enzyme activity, inhibitor, radiometric; 1 µM): 110%
COc1cc2ncnc(Nc3ccc(Oc4ccccc4)cc3C)c2cc1OC  inhibition (enzyme activity, inhibitor; 1 µM): 6%
Cc1nn(CC(F)(F)F)cc1Nc1ncc(Br)c(NCCc2cnc[nH]2)n1  remaining activity (enzyme activity, inhibitor, radiometric; 1 µM): 49%
O=C(Nc1cccnn1)N1CCC(=Cc2cccc(Oc3ccc(C(F)(F)F)cn3)c2)CC1  remaining binding (cell-free assay, competition with immobilised ligand; 1 µM): 76%
O=C(NCCCNc1nc(Nc2cccc(NC(=O)N3CCCC3)c2)ncc1C1CC1)C1CCC1  remaining activity (enzyme activity, inhibitor, radiometric; 1 µM): 7%
CN1CC(Oc2cnc(C#N)cc2-c2ccn3nc(NC(=O)C4CC4)cc3c2)C1  inhibition (enzyme activity, inhibitor; 1 µM): 8%
Oc1cccc(-c2nc(N3CCOCC3)c3oc4ncccc4c3n2)c1  remaining activity (enzyme activity, inhibitor; 10 µM): 108%
c1cc(CN2CCOCC2)cc(Nc2nccc(NCCc3cnc[nH]3)n2)c1  remaining activity (enzyme activity, inhibitor, radiometric; 1 µM): 68%
CCCS(=O)(=O)Nc1ccc(F)c(C(=O)c2c[nH]c3ncc(-c4ccc(Cl)cc4)cc23)c1F  inhibition (enzyme activity, inhibitor; 1 µM): < 20%
N#CCCc1ccc2c(c1)-c1[nH]c3ccc([N+](=O)[O-])cc3c1CC(=O)N2  remaining signal (cell-free assay; 0.5 µM): 62.5%
C[C@H](c1cccc(C#N)c1)n1cc(Cl)cc(C(N)=O)c1=N  remaining binding (cell-free assay, competition with immobilised ligand; 1 µM): 99%
FC(F)(F)Oc1cccc(-c2cnc3ccc(-c4ccncc4)nn23)c1  activity vs control (enzyme activity, inhibitor, radiometric; 5 µM): 93%
CN1CCN(c2cnc3c(C4CCN(C(=O)c5ccc(OC(F)(F)F)cc5N)CC4)ncnc3c2)CC1  remaining binding (cell-free assay, competition with immobilised ligand; 1 µM): 100%
NS(=O)(=O)c1ccc(CNc2nc(Nc3cccc(NC(=O)N4CCCC4)c3)ncc2C2CC2)cc1  remaining activity (enzyme activity, inhibitor, radiometric; 1 µM): 89%
CC(=O)N1CCC(c2ccc(C(=O)NC(=N)N)cc2C(F)(F)F)CC1  remaining binding (cell-free assay, competition with immobilised ligand; 1 µM): 100%
O=C1Nc2ccc(Cl)cc2C1=Cc1cc(Cl)c(O)c(Cl)c1  remaining signal (cell-free assay; 0.5 µM): 78.4%
CCCCN(CCCC)C(=O)CN1C[C@@H](c2cc(OC)c3c(c2)OCO3)[C@H](C(=O)O)[C@H]1CC(C)(C)CCC  remaining binding (cell-free assay, competition with immobilised ligand; 1 µM): 93%
NS(=O)(=O)c1ccc(CNc2nc(Nc3cccc(CN4CCOCC4)c3)ncc2Br)cc1  remaining activity (enzyme activity, inhibitor, radiometric; 1 µM): 61%
COc1ccc2c(c1)O[C@@H](c1ccc(OC)c(OC)c1)C[C@H]2NC(=O)C1(c2ccc3c(c2)OC(F)(F)O3)CC1  remaining binding (cell-free assay, competition with immobilised ligand; 1 µM): 92%
Cc1nn(CC(F)(F)F)cc1Nc1nccc(NCCc2cnc[nH]2)n1  remaining activity (enzyme activity, inhibitor, radiometric; 1 µM): 99%
